In ChEMBL document CHEMBL4725467, “Antiferroptotic Activity of Phenothiazine Analogues: A Novel Therapeutic Strategy for Oxidative Stress Related Disease” (ACS Med Chem Lett, 2020):
One block for each molecule: values may come before it. Active and inactive are the calls of the source. The calls are words filed in the database; no cut-off is given here.

Tests used:
Lymphocyte [1] = assay: Induction of ATP production in FRDA patient-derived lymphocyte at 0.1 uM incubated for 24 hrs by luciferase-linked ATPase enzymatic assay; assay type: functional, tissue-based; conditions: Homo sapiens
Procedure, shortened: (§1)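 Total cellular ATP in cultured FRDA lymphocytes after 24 h with compound in glucose-free medium with 25 mM galactose, to force OXPHOS dependence. Tested range 100 nM–2.5 μM. Expressed as percent of total ATP relative to untreated control.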

HepG2 = assay: Inhibition of ferroptosis in human HepG2 cells assessed as increase in pAMPK/AMPK ratio at 1 uM incubated for 24 hrs by Western blot analysis; assay type: functional, cell-based
Procedure, shortened: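 HepG2 cells treated with or without compound. AMPK, p-AMPK and β-actin (loading control) detected by Western blot and quantified as p-AMPK/AMPK ratio. Triplicate experiments, mean ± SEM.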

Lymphocyte [2] = assay: Induction of ATP production in FRDA patient-derived lymphocyte incubated for 24 hrs by luciferase-linked ATPase enzymatic assay; assay type: functional, tissue-based; conditions: Homo sapiens, dose microM 0.25-2.5, time 24.0 hrs; procedure, shortened: as §1
Lymphocyte [3] = assay: Induction of mitochondria membrane potential depolarization in FRDA patient-derived lymphocyte at 2.5 uM incubated for 16 hrs by JC-1 probe based flow cytometry analysis; assay type: functional; conditions: Homo sapiens
Procedure, shortened: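 Mitochondrial inner membrane potential in FRDA lymphocytes measured by flow cytometry with the ratiometric probe JC-1. Percent of cells with intact Δψm taken from a two-dimensional color density dot plot. Duplicates run in two independent runs.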

Lymphocyte [4] = assay: Anti-ferroptotic activity in FRDA patient-derived Lymphocyte assessed as reduction in RSL3-induced lipid peroxidation incubated for overnight followed by RSL3 stimulation and measured after 90 mins by FACS analysis; assay type: functional, cell-based; conditions: Homo sapiens, 1.5 h
Procedure, shortened: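 FRDA patient lymphocytes pretreated with a range of concentrations, then challenged with RSL3 (GPX4 inhibitor) at 2 μM; lipid peroxidation read with the C11-BODIPY581/591 fluorescent probe. EC50 taken from dose–response curves by nonlinear regression fit.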

[5] = Inhibition of erastin-induced cell death in FRDA patient-derived fibroblast assessed as depletion of cellular ATP incubated for 12 hrs followed by erastin stimulation and measured after by luciferase-linked ATPase enzymatic assay; assay type: functional, tissue-based; conditions: Homo sapiens
Procedure, shortened: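 Primary FRDA patient fibroblasts treated with compound, then challenged with erastin (cystine-glutamate exchange inhibitor, GSH depletion). Cell death read as depletion of cellular ATP by a luciferase-linked kit assay.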

Lymphocyte [6] = assay: Cytotoxicity against FRDA patient-derived lymphocyte at 0.25 to 2.5 uM incubated for 24 to 48 hrs by flow cytometry analysis; assay type: cell-based; conditions: human, dose 0.25-2.5 µM, time 24-48 hrs
Procedure, shortened: (§2)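 FRDA lymphocytes kept 24 h in glucose-free medium with galactose to force reliance on mitochondrial ATP. Viability by flow cytometry with dual staining, calcein-AM for live and ethidium homodimer-1 for dead cells. Percent live cells taken from a two-dimensional color density dot plot. Duplicates run in two independent experiments.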

Lymphocyte [7] = assay: Induction of ATP production in FRDA patient-derived lymphocyte at 2.5 uM incubated for 24 hrs by luciferase-linked ATPase enzymatic assay; assay type: functional, tissue-based; conditions: Homo sapiens; procedure, shortened: as §1
Lymphocyte [8] = assay: Induction of ATP production in FRDA patient-derived lymphocyte at 0.1 and 0.25 uM incubated for 24 hrs by luciferase-linked ATPase enzymatic assay; assay type: functional, tissue-based; conditions: Homo sapiens, dose microM 0.1-0.25, time 24.0 hrs; procedure, shortened: as §1
Lymphocyte [9] = assay: Cytotoxicity against FRDA patient-derived lymphocyte at 2.5 uM incubated for 24 to 48 hrs by flow cytometry analysis; assay type: cell-based; conditions: human, time 24-48 hrs; procedure, shortened: as §2
Lymphocyte [10] = assay: Induction of ATP production in FRDA patient-derived lymphocyte at 0.1 to 2.5 uM incubated for 24 hrs by luciferase-linked ATPase enzymatic assay; assay type: functional, tissue-based; conditions: Homo sapiens, dose microM 0.1-2.5, time 24.0 hrs; procedure, shortened: as §1
Lymphocyte [11] = assay: Induction of ATP production in FRDA patient-derived lymphocyte at 0.1 to 0.5 uM incubated for 24 hrs by luciferase-linked ATPase enzymatic assay; assay type: functional, tissue-based; conditions: Homo sapiens, dose microM 0.1-0.5, time 24.0 hrs; procedure, shortened: as §1

SMILES: CN(C)c1ccc2nc3ccc(=[N+](C)C)cc-3sc2c1
- Activity (Lymphocyte [1]): Active
- pAMPK/AMPK ratio increase (active/not active) (HepG2): inactive
- Activity (Lymphocyte [2]): inactive
- Activity (Lymphocyte [3]): Active

SMILES: CCCCCCCCCCCCCCCCc1cc2nc3ccc(N(C)C)cc3sc-2cc1=[N+](C)C.[I-]
- EC50 (Lymphocyte [4]): 70 nM
- EC50 [5]: 55 nM
- Activity (Lymphocyte [6]): Non-Toxic
- Activity (Lymphocyte [7]): inactive
- Activity (Lymphocyte [8]): Active

SMILES: CN(C)c1ccc2nc3ccc(N(C)C)cc3[s+]c2c1.[Cl-] [METHYLENE BLUE ANHYDROUS]
- EC50 (Lymphocyte [4]): 88 nM
- EC50 [5]: 43 nM
- Activity (Lymphocyte [9]): Toxic

SMILES: CCOC(=O)c1ccc(NC2CCCCC2)c(N)c1
- EC50 (Lymphocyte [4]): 48 nM
- EC50 [5]: 33 nM

SMILES: CC(=O)N1c2ccc(N(C)C)cc2Sc2cc(N(C)C)ccc21
- EC50 (Lymphocyte [4]): > 2500 nM

SMILES: Clc1cccc(CNC2=Nc3ccccc3NC23CCNCC3)c1
- EC50 (Lymphocyte [4]): 22 nM
- EC50 [5]: 22 nM

SMILES: Cc1c(C)c2c(c(C)c1O)CC[C@@](C)(CCC[C@H](C)CCC[C@H](C)CCCC(C)C)O2 [ALPHA-TOCOPHEROL]
- EC50 (Lymphocyte [4]): > 500 nM
- EC50 [5]: > 500 nM

SMILES: CN(C)c1ccc2nc3ccc(=O)cc-3sc2c1
- EC50 (Lymphocyte [4]): 26 nM
- EC50 [5]: 27 nM
- pAMPK/AMPK ratio increase (active/not active) (HepG2): Active
- Activity (Lymphocyte [3]): Active

Now from value to molecule, other results behind:

- EC50 (Lymphocyte [4]): 14 nM
- Activity (Lymphocyte [1]): Active
SMILES: CCCCCCCCc1cc2nc3ccc(N(C)C)cc3sc-2cc1=O
- EC50 [5]: 15 nM
- Activity (Lymphocyte [9]): Toxic
- Activity (Lymphocyte [3]): Active

- EC50 (Lymphocyte [4]): 54 nM
SMILES: CCCCCCCCCCCCc1cc2nc3ccc(N(C)C)cc3sc-2cc1=[N+](C)C.[I-]
- EC50 [5]: 35 nM
- Activity (Lymphocyte [9]): Toxic
- Activity (Lymphocyte [3]): Active

- EC50 (Lymphocyte [4]): 76 nM
- Activity (Lymphocyte [10]): inactive
SMILES: CCCCCCCCc1cc2nc3ccc(N(C)C)cc3sc-2cc1=[N+](C)C.[I-]
- EC50 [5]: 39 nM
- Activity (Lymphocyte [9]): Toxic
- Activity (Lymphocyte [3]): Active

- EC50 (Lymphocyte [4]): 9 nM
- Activity (Lymphocyte [1]): Active
SMILES: CCCCCCCCCCc1cc2nc3ccc(N(C)C)cc3sc-2cc1=O
- EC50 [5]: 10 nM
- pAMPK/AMPK ratio increase (active/not active) (HepG2): Active
- Activity (Lymphocyte [9]): Toxic
- Activity (Lymphocyte [3]): Active

- EC50 (Lymphocyte [4]): 25 nM
- Activity (Lymphocyte [11]): Active
- Activity (Lymphocyte [7]): inactive
SMILES: CCCCCCCCCCCCCCCCc1cc2nc3ccc(N(C)C)cc3sc-2cc1=O
- EC50 [5]: 22 nM
- Activity (Lymphocyte [6]): Non-Toxic

- EC50 (Lymphocyte [4]): 12 nM
- Activity (Lymphocyte [1]): Active
SMILES: CCCCCCCCCc1cc2nc3ccc(N(C)C)cc3sc-2cc1=O
- EC50 [5]: 11 nM
- Activity (Lymphocyte [9]): Toxic
- Activity (Lymphocyte [3]): Active

- EC50 (Lymphocyte [4]): 16 nM
- Activity (Lymphocyte [11]): Active
- Activity (Lymphocyte [7]): inactive
SMILES: CCCCCCCCCCCCc1cc2nc3ccc(N(C)C)cc3sc-2cc1=O
- EC50 [5]: 15 nM
- Activity (Lymphocyte [6]): Non-Toxic
- Activity (Lymphocyte [3]): Active

- EC50 (Lymphocyte [4]): 38 nM
- Activity (Lymphocyte [10]): inactive
SMILES: CCCCCCCCCCc1cc2nc3ccc(N(C)C)cc3sc-2cc1=[N+](C)C.[I-]
- EC50 [5]: 29 nM
- pAMPK/AMPK ratio increase (active/not active) (HepG2): Active
- Activity (Lymphocyte [9]): Toxic
- Activity (Lymphocyte [3]): Active

- EC50 (Lymphocyte [4]): 53 nM
- Activity (Lymphocyte [10]): inactive
SMILES: CCCCCCCCCc1cc2nc3ccc(N(C)C)cc3sc-2cc1=[N+](C)C.[I-]
- EC50 [5]: 37 nM
- Activity (Lymphocyte [9]): Toxic
- Activity (Lymphocyte [3]): Active
